Experimental data from PMC2774150 (Apmis, 2008).
Entries after “also recorded” stand apart in the source; their conditions may differ. Where two headings read alike, the source gives them in different places.

How the values were obtained:
[1] = cited from earlier work
[2] = tested on: H4 acetylation in spleen; assay: Experiment 4: H4 acetylation score in spleen; format: in vivo, NMRI nude mice; conditions: 200 mg/kg i.v.
Summary of the method: (§1)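 Groups of 3–4 NMRI nude mice with s.c. A2780 xenografts (500–1000 mg) received a single 200 mg/kg test compound dose i.v. or vehicle (L-arginine 400 mg/kg in isotonic sterile saline). Mice were killed at 15 min, 30 min, 1, 2 or 3 h. Tumor and spleen were halved, and one part was immunostained with T25 anti-acetyl-H4. Scores were 0–3 per mouse, averaged per time point.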

[3] = tested on: H4 acetylation in HCT-116 colon cancer model; assay: Experiment 1: H4 acetylation in vivo, HCT-116 xenograft; parameters: species or system NMRI nude mice; conditions: 100 mg/kg single i.v., 1 h
Summary of the method: (§2)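 Female NMRI nude mice, 6–8 weeks old, received about 10^7 cells with matrigel s.c. into the flank under Hypnorm/Dormicum. They were given 100 mg/kg test compound i.v. or vehicle (L-arginine 200 mg/kg in isotonic sterile saline) and killed after 1 h. Formalin-fixed, paraffin-embedded tumors were immunostained for acetylated H4 (mouse monoclonal T25, acetyl-Lys8/Lys12, 1:13,000; TEG pH 9 retrieval; EnVision+/DAB) and scored 0–3.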

[4] = tested on: H4 acetylation in A2780 biopsies and tumors; assay: Experiment 3: time dependence of H4 acetylation in A2780 biopsies and tumors; format: in vivo, NMRI nude mice; conditions: for H4 acetylation, 1 h biopsy / H4 acetylation, 2 h biopsy / H4 acetylation, 3 h biopsy / H4 acetylation, 3 h tumor / H4 acetylation, 6 h biopsy / H4 acetylation, 6 h tumor: individual mice
Summary of the method: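 Sixteen NMRI nude mice with small (300–400 mg) or large (1500–1800 mg) A2780 s.c. tumors received 100 mg/kg test compound i.v. at time zero. A pretreatment biopsy (large tumors only) and one post-dose 18G needle biopsy (1–6 h) were taken under isoflurane. Whole tumors were excised at 3, 6 or 24 h. Paraffin sections were stained with T25 anti-acetyl-H4 (1:13,000) and scored 0–3.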

[5] = tested on: H4 acetylation in peripheral blood from A2780 xenografts; conditions: 3 h after treatment, 40 mg/kg i.p.; cited from earlier work
[6] = tested on: H4 acetylation in A2780 ovarian cancer model; assay: Experiment 1: H4 acetylation in vivo, A2780 xenograft; parameters: species or system NMRI nude mice; conditions: 100 mg/kg single i.v., 1 h
Summary of the method: as §2

[7] = tested on: H4 acetylation in peripheral canine blood; conditions: 10 min after i.v. infusion given over 45 min, total dose 50 mg/kg; cited from earlier work
[8] = tested on: H4 acetylation in PC-3 prostate cancer model; assay: Experiment 1: H4 acetylation in vivo, PC-3 xenograft; parameters: species or system NMRI nude mice; conditions: 100 mg/kg single i.v., 1 h
Summary of the method: as §2

[9] = tested on: H4 acetylation in A548 lung cancer model; assay: Experiment 1: H4 acetylation in vivo, A549 xenograft; parameters: species or system NMRI nude mice; conditions: 100 mg/kg single i.v., 1 h
Summary of the method: as §2

[10] = tested on: H4 acetylation in A2780 xenograft tumor; assay: Experiment 4: H4 acetylation score in A2780 tumor; format: in vivo, NMRI nude mice
Summary of the method: as §1

[11] = tested on: H4 acetylation in histones extracted from A2780 cells; conditions: cited from earlier work
[12] = tested on: H4 acetylation in MCF-7 model; assay: Experiment 1: H4 acetylation in vivo, MCF-7 xenograft; parameters: species or system NMRI nude mice; conditions: 100 mg/kg single i.v., 1 h
Summary of the method: as §2

[13] = tested on: acetylated H4 in A2780 ovarian cancer cells; assay: H4 acetylation by immunohistochemistry in paraffin-embedded A2780 cell blocks; format: cell-based, human; conditions: 1 μM for 1 h
[14] = tested on: acetylated H4 in A2780 xenograft; assay: Experiment 2: H4 acetylation in A2780 biopsies and representative tumors; format: in vivo, NMRI nude mice; conditions: 100 mg/kg i.v., 1 h, A2780, Fig. 4A
Summary of the method: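 Mice bearing HCT-116, A2780, PC-3 or MCF-7 tumors (500–1000 mg) received 100 mg/kg test compound i.v. or vehicle and were killed after 1 h. Biopsies were taken with an 18G needle, aspirating while rotating. Biopsies and the remaining tumor were formalin-fixed, paraffin-embedded and stained with anti-acetyl-H4 T25 (1:13,000). Staining was scored negative, weak, moderate or strong (0–3).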

[15] = tested on: p21 expression in A2780 xenograft; assay: Experiment 3: p21 expression in A2780 biopsies and tumors; format: in vivo, NMRI nude mice
Summary of the method: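 In A2780 xenografts (small 300–400 mg or large 1500–1800 mg), mice received 100 mg/kg test compound i.v. Pretreatment (large tumors) and post-dose needle biopsies were taken between 1 and 6 h; whole tumors were taken at 3, 6 or 24 h. Paraffin sections were immunostained for p21 (monoclonal EA10, 1:80; TEG pH 9 retrieval; EnVision+/DAB) and nuclear versus cytoplasmic staining was recorded.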

[16] = Experiment 4: belinostat in plasma, tumor and spleen by LC-MS/MS; format: in vivo, NMRI nude mice
Summary of the method: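 A2780 xenograft mice received 200 mg/kg i.v. once; lithium-heparin plasma, tumor and spleen were collected at 15 min–3 h. Plasma was protein-precipitated with a 13C-labelled internal standard, dried and redissolved in 10% HCOOH/ACN. Tissues were homogenized in water/ACN/methanol containing internal standard (1 μg/ml). Analysis used LC-MS/MS on UPLC C18 (0.05% HCOOH/ACN, 5 min gradient, 0.5 ml/min), reporting ng/ml plasma and ng/g tissue.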

[17] = tested on: histone acetylation in peripheral blood lymphocytes; conditions: clinical study; cited from earlier work
[18] = individual mice, listed as Belinostat
[19] = 100 mg/kg i.v., large tumors (1500–1800 mg)
[20] = 100 mg/kg i.v., small tumors (300–400 mg)
[21] = 200 mg/kg i.v., individual mice
[22] = 200 mg/kg i.v., individual mice, listed as Belinostat
[23] = single treatment 200 mg/kg i.v.

Nc1ccccc1NC(=O)c1ccc(CNC(=O)OCc2cccnc2)cc1 [MS-275]
pharmacokinetics (linearity) [1]: linear, dose-independent

O=C(/C=C/c1cccc(S(=O)(=O)Nc2ccccc2)c1)NO [belinostat]
H4 acetylation (score), spleen, 2 h ([2]; individual mice): Moderate (2) | H4 acetylation (score), spleen, 15 min [2, 18]: Moderate (2); also recorded: Weak (1) | H4 acetylation (score), spleen, 30 min [2, 18]: Strong (3); also recorded: Moderate (2) | H4 acetylation (score), spleen, 1 h [2, 18]: Strong (3); also recorded: Moderate (2) | H4 acetylation (score), spleen, 3 h [2, 18]: Weak (1); also recorded: No (0) | H4 acetylation score, spleen, mean, 15 min ([2]; score 0-3): 1.5 | H4 acetylation score, spleen, mean, 30 min ([2]; score 0-3): 2.5 | H4 acetylation score, spleen, mean, 1 h ([2]; score 0-3): 2.75 | H4 acetylation score, spleen, mean, 2 h ([2]; score 0-3): 2 | H4 acetylation score, spleen, mean, 3 h ([2]; score 0-3): 0.67 | H4 acetylation [3]: caused H4 acetylation | H4 acetylation after 6 and 24 h ([4]; 100 mg/kg i.v.): weak or no | H4 acetylation, general findings at 3 h ([4]; 100 mg/kg i.v.): weak or moderate | H4 acetylation in biopsy, same mouse (Fig. 4B) ([4]; 100 mg/kg i.v., 1 h after treatment): strong (strong (score=3)) | removed tumors with strong H4 acetylation ([4]; 100 mg/kg i.v., 3 h after treatment): 1/10 | acetylation period ([4]; 100 mg/kg i.v., Experiment 3, not extended at 200 mg/kg): 1 to 2 h | H4 acetylation in tumor, same mouse (Fig. 4B) ([4]; 100 mg/kg i.v., after 3 h): weak (weak (score=1)) | H4 acetylation, 1 h biopsy [4, 19]: Strong | H4 acetylation, 2 h biopsy [4, 19]: Strong | H4 acetylation, 3 h biopsy [4, 19]: Strong | H4 acetylation, 3 h tumor [4, 19]: Moderate and Weak | H4 acetylation, 6 h biopsy [4, 19]: Weak | H4 acetylation, 6 h tumor [4, 19]: Weak | H4 acetylation, all biopsies collected 2 h after treatment ([4]; 100 mg/kg i.v., n=4): strong (strong (score=3)) | H4 acetylation, all biopsies collected 1 h after treatment ([4]; 100 mg/kg i.v., n=5): strong (strong (score=3)) | H4 acetylation, 1 h biopsy [4, 20]: Strong | H4 acetylation, 2 h biopsy [4, 20]: Strong | H4 acetylation, 3 h biopsy [4, 20]: Moderate; also recorded: Strong | H4 acetylation, 3 h tumor [4, 20]: Weak and Moderate and Strong | H4 acetylation, 6 h biopsy [4, 20]: Weak | H4 acetylation, 6 h tumor [4, 20]: Weak | time at which H4 acetylation reached base line level ([4]; after treatment, A2780 xenograft): 3 h | H4 acetylation in peripheral blood from A2780 xenografts [5]: returned to base line levels | H4 acetylation signal [6]: strongest signal | H4 acetylation in peripheral canine blood [7]: increased | H4 acetylation [8]: Weak | H4 acetylation [9]: caused H4 acetylation | H4 acetylation (score), tumor, 15 min [10, 21]: weak-to-moderate | H4 acetylation (score), tumor, 1 h [10, 21]: strong (strong (score=3)) | H4 acetylation (score), tumor, 3 h [10, 21]: weak and moderate | H4 acetylation (score), tumor, 15 min [10, 22]: Moderate (2); also recorded: No (0); also recorded: Weak (1) | H4 acetylation (score), tumor, 30 min [10, 22]: Moderate (2); also recorded: Strong (3); also recorded: Weak (1) | H4 acetylation (score), tumor, 1 h [10, 22]: Strong (3) | H4 acetylation (score), tumor, 2 h [10, 22]: Moderate (2); also recorded: Strong (3) | H4 acetylation (score), tumor, 3 h [10, 22]: Moderate (2); also recorded: Weak (1) | H4 acetylation score, tumor, mean, 15 min ([10]; 200 mg/kg i.v., score 0-3): 1.25 | H4 acetylation score, tumor, mean, 30 min ([10]; 200 mg/kg i.v., score 0-3): 2 | H4 acetylation score, tumor, mean, 1 h ([10]; 200 mg/kg i.v., score 0-3): 3 | H4 acetylation score, tumor, mean, 2 h ([10]; 200 mg/kg i.v., score 0-3): 2.33 | H4 acetylation score, tumor, mean, 3 h ([10]; 200 mg/kg i.v., score 0-3): 1.67 | time at which increased acetylated H4 was detected in tumor tissue [10, 23]: 15 min | time of maximal H4 acetylation level [10, 23]: 1 h | H4 acetylation in histones extracted from A2780 cells ([11]; 30 min after treatment with 1 μM): increased | H4 acetylation in histones extracted from A2780 cells ([11]; 3 h after treatment, 1 μM): returned to base line levels | H4 acetylation [12]: Weak | H4 acetylation [13]: strong (strong (score=3)) | H4 acetylation in both biopsies and tumors [14]: strong (III) or moderate (IV) | biopsies with moderate cytoplasmic p21 expression ([15]; 100 mg/kg i.v., 2 h, one of four biopsies): 25% | tumors with strong cytoplasmic p21 expression ([15]; 100 mg/kg i.v., 3 h, 10 tumors): 10% | tumors with weak cytoplasmic p21 expression ([15]; 100 mg/kg i.v., 3 h, 10 tumors): 50% | cytoplasmic p21 expression, all biopsies removed after 6 h ([15]; 100 mg/kg i.v., 6 h): moderate-to-strong | tumors with strong cytoplasmic p21 expression ([15]; 100 mg/kg i.v., 6 h, four tumors): 25% | cytoplasmic p21 expression after 24 h ([15]; 100 mg/kg i.v., 24 h): disappeared | time of p21 induction in the cytoplasm ([15]; after belinostat treatment): about 3 h | distribution to tumor and spleen tissue ([16]; 200 mg/kg i.v. single dose): similar | belinostat plasma concentration at maximal acetylation ([16]; 200 mg/kg i.v., 1 h after treatment, Fig. 8): above 10^3 ng/ml

O=C(CCCCCCC(=O)Nc1ccccc1)NO [vorinostat, suberoylanilide hydroxamic acid]
pharmacokinetics (linearity) ([1]; dose proportional increases in Cmax and AUC): linear | half-life of acetylated histones at higher doses [17]: increased
